Results from ChEMBL document CHEMBL3407335, “SAR-guided development and characterization of a potent antitumor compound toward B-cell neoplasms with no detectable cytotoxicity toward healthy cells” (J Med Chem, 2015).

Legend:
[1] = system: K562; test: Cytotoxicity against human K562 cells after 24 hrs by MTT assay; assay type: functional, cell-based; conditions: K562, 24 h
[2] = system: Jurkat; test: Cytotoxicity against human Jurkat cells after 24 hrs by MTT assay; assay type: functional, cell-based
[3] = Cytotoxicity against human MEC1 cells after 48 hrs by CellTitre-Blue assay; assay type: functional, cell-based; conditions: MEC1, 48 h
How it was run: (§1)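 Screening used phenol red-free RPMI 1640 + L-glutamine with 10% FBS and 1% PenStrep. Exposure was 48 h in triplicate, with CellTiter-Blue read-out. IC50 came from at least two independent experiments, each in triplicate.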

[4] = Cytotoxicity against human U2940 cells after 48 hrs by CellTitre-Blue assay; assay type: functional, cell-based; conditions: U-2940, 48 h; how it was run: as §1
[5] = Cytotoxicity against human OCI-LY7 cells after 48 hrs by CellTitre-Blue assay; assay type: functional, cell-based; conditions: OCI-Ly7, 48 h
How it was run: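 OCI-LY7 assays were run in IMDM + GlutaMAX with 25 mM HEPES, phenol red, 20% FBS and 1% PenStrep. […] Viability was read by CellTiter-Blue. IC50 came from at least two independent experiments, each with three replicates.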

[6] = Cytotoxicity against mouse M210B4 cells after 48 hrs by CellTitre-Blue assay; assay type: cell-based; conditions: M210B4, 48 h
How it was run: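 Murine bone marrow fibroblasts served as the non-malignant counter-screen. Compound was tested at six levels (0.1, 1, 5, 10, 50, 100 μM) for 48 h. Viability was read by CellTiter-Blue. IC50 came from at least two independent experiments with three replicates each.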

[7] = Cytotoxicity against human HL60 cells after 48 hrs by CellTitre-Blue assay; assay type: functional, cell-based; conditions: HL-60, 48 h
How it was run: (§2)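 Cell lines in phenol red-free RPMI 1640 with L-glutamine, 10% FBS and 1% penicillin/streptomycin. Cells exposed in triplicate to increasing compound concentrations for 48 h at 37 °C. CellTiter-Blue read-out, normalized to vehicle-only cells. IC50 from two independent experiments.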

[8] = Cytotoxicity against human SU-DHL6 cells after 48 hrs by CellTitre-Blue assay; assay type: functional, cell-based; conditions: SU-DHL-6, 48 h; how it was run: as §2
[9] = Cytotoxicity against human SUDHL9 cells after 48 hrs by CellTitre-Blue assay; assay type: functional, cell-based; conditions: SUDHL9, 48 h; how it was run: as §2
[10] = system: PBMC; test: Cytotoxicity against patient PBMC after 48 hrs by CellTitre-Blue assay; assay type: cell-based; conditions: Homo sapiens
How it was run: (§3)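 Cryopreserved PBMC (CLL patients N = 15; healthy donors N = 4) thawed and cultured overnight in phenol red-free RPMI 1640 with L-glutamine and 20% FBS. Suspension culture at 300 000 cells per well with increasing compound concentrations for 48 h, in triplicate. CellTiter-Blue viability normalized to vehicle; IC50 fitted from the mean values of all samples.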

[11] = system: PBMC; test: Cytotoxicity against healthy human PBMC after 48 hrs by CellTitre-Blue assay; assay type: cell-based; how it was run: as §3
[12] = system: PBMC; test: Cytotoxicity against patient PBMC after 48 hrs by CellTitre-Blue assay in presenc of mouse M210B4 cells; assay type: cell-based; conditions: Homo sapiens
How it was run: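 M2-10B4 mouse fibroblasts were seeded and left overnight to form a confluent layer. Medium was then replaced by 3 million PBMC from CLL patients (N = 9), which had been thawed and held overnight, in RPMI with 20% FBS. Cocultures were exposed to increasing compound concentrations for 48 h, in triplicate. CellTiter-Blue viability normalized to vehicle; IC50 from mean values of all samples.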

[13] = system: CCRF-CEM; test: Cytotoxicity against human CCRF-CEM cells assessed as reduction in cell viability at <1 uM after 48 hrs by CellTitre-Blue assay; assay type: functional
How it was run: (§4)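 Cell lines were maintained in RPMI 1640 + GlutaMAX with 10% FBS and 1% penicillin/streptomycin at 37 °C under 5% CO2. For the assay, cells went into phenol red-free RPMI 1640 + L-glutamine with 10% FBS and 1% PenStrep. They were incubated in triplicate with increasing compound concentrations for 48 h. Viability was read by CellTiter-Blue, normalized to vehicle-only cells, and reported as mean plus SD.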

[14] = system: Jurkat; test: Cytotoxicity against human Jurkat cells assessed as reduction in cell viability at <1 uM after 48 hrs by CellTitre-Blue assay; assay type: functional; how it was run: as §4
[15] = Cytotoxicity against human HL60 cells assessed as reduction in cell viability at <1 uM after 48 hrs by CellTitre-Blue assay; assay type: functional, HL-60; how it was run: as §4
[16] = system: K562; test: Cytotoxicity against human K562 cells assessed as reduction in cell viability at <1 uM after 48 hrs by CellTitre-Blue assay; assay type: functional; how it was run: as §4
[17] = system: CCRF-CEM; test: Cytotoxicity against human CCRF-CEM cells after 48 hrs by CellTitre-Blue assay; assay type: functional, cell-based; how it was run: as §2
[18] = system: Jurkat; test: Cytotoxicity against human Jurkat cells after 48 hrs by CellTitre-Blue assay; assay type: functional, cell-based; how it was run: as §2

Compound: CCOc1ccccc1C(=O)/C=C/c1ccc2ccccc2c1
- IC50 [1]: 40000 nM
- IC50 [2]: 21000 nM
- IC50 [3]: 60 nM
- IC50 [4]: 2400 nM
- IC50 [5]: 60 nM
- IC50 [6]: 7800 nM

Compound: COc1ccccc1C(=O)/C=C/c1ccc2ccccc2c1
- IC50 [3]: 430 nM
- IC50 [4]: 4100 nM
- IC50 [5]: 460 nM
- IC50 [6]: 42000 nM

Compound: CCCOc1ccccc1C(=O)/C=C/c1ccc2ccccc2c1
- IC50 [3]: 130 nM
- IC50 [4]: 5300 nM
- IC50 [5]: 100 nM
- IC50 [6]: > 100000 nM

Compound: CCCCOc1ccccc1C(=O)/C=C/c1ccc2ccccc2c1
- IC50 [3]: 700 nM
- IC50 [4]: 5300 nM
- IC50 [5]: 120 nM
- IC50 [6]: > 100000 nM

Compound: CC(C)Oc1ccccc1C(=O)/C=C/c1ccc2ccccc2c1
- IC50 [3]: 1200 nM
- IC50 [4]: 11000 nM
- IC50 [5]: 150 nM
- IC50 [6]: > 100000 nM

Compound: Cc1ccccc1C(=O)/C=C/c1ccc2ccccc2c1
- IC50 [3]: 6400 nM
- IC50 [4]: 10000 nM
- IC50 [5]: 4900 nM
- IC50 [6]: 72000 nM

Compound: CCOc1ccccc1C(=O)/C=C/c1ccc2cc(OC)ccc2c1
- IC50 [3]: 7200 nM
- IC50 [4]: 25000 nM
- IC50 [5]: 1000 nM
- IC50 [6]: > 100000 nM

Compound: C=Cc1cccc(/C=C/C(=O)c2ccccc2OCC)c1
- IC50 [3]: 200 nM
- IC50 [4]: 2500 nM
- IC50 [5]: 500 nM
- IC50 [6]: > 100000 nM

Compound: CCOc1ccccc1C(=O)/C=C/c1ccc2c(c1)OCO2
- IC50 [3]: 1100 nM
- IC50 [4]: 9500 nM
- IC50 [5]: 130 nM
- IC50 [6]: > 100000 nM

Compound: CCOc1ccccc1C(=O)/C=C/c1cccc2ccccc12
- IC50 [3]: 1900 nM
- IC50 [4]: 7400 nM
- IC50 [5]: 1500 nM
- IC50 [6]: 17000 nM

Compound: CCOc1ccccc1C(=O)/C=C/c1c2ccccc2cc2ccccc12
- IC50 [3]: > 100000 nM
- IC50 [4]: > 100000 nM
- IC50 [5]: > 100000 nM

Compound: CCOc1ccccc1C(=O)/C=C/c1cc2ccccc2c2ccccc12
- IC50 [3]: 1600 nM
- IC50 [4]: 40000 nM
- IC50 [5]: 680 nM
- IC50 [6]: > 100000 nM

Compound: CCOc1ccccc1C(=O)/C=C/c1ccc2sccc2c1
- IC50 [3]: 340 nM
- IC50 [4]: 9100 nM
- IC50 [5]: 340 nM
- IC50 [6]: 21000 nM

Compound: CCOc1ccccc1C(=O)/C=C/c1csc2ccccc12
- IC50 [3]: 170 nM
- IC50 [4]: 860 nM
- IC50 [5]: 100 nM
- IC50 [6]: 8200 nM

Compound: CCOc1ccccc1C(=O)/C=C/c1cc2ccccc2[nH]1
- IC50 [7]: 16 nM
- IC50 [8]: 56 nM
- IC50 [9]: 31 nM
- IC50 [10]: 1200 nM
- IC50 [11]: 14000 nM
- IC50 [12]: 680 nM
- Activity [13]: <30%
- Activity [14]: <30%
- Activity [15]: <30%
- Activity [16]: 60%
- IC50 [3]: 22 nM
- IC50 [4]: 2900 nM
- IC50 [5]: 52 nM
- IC50 [6]: 19000 nM
- IC50 [17]: 32 nM
- IC50 [18]: 38 nM

Compound: CCOc1cccc(C(=O)/C=C/c2ccc3ccccc3c2)c1
- IC50 [3]: 2900 nM
- IC50 [4]: 16000 nM
- IC50 [5]: 1800 nM

Compound: CCOc1cccc(C(=O)/C=C/c2csc3ccccc23)c1
- IC50 [3]: 2200 nM
- IC50 [4]: 7600 nM
- IC50 [5]: 1700 nM

Compound: CCOc1ccc(C(=O)/C=C/c2csc3ccccc23)cc1
- IC50 [3]: 7500 nM
- IC50 [4]: 15000 nM
- IC50 [5]: 4800 nM

Compound: CCOc1cccc(C(=O)/C=C/c2cc3ccccc3[nH]2)c1
- IC50 [3]: 3300 nM
- IC50 [5]: 4800 nM

Compound: CCOc1ccc(C(=O)/C=C/c2cc3ccccc3[nH]2)cc1
- IC50 [3]: > 100000 nM
- IC50 [5]: 25000 nM

Compound: Nc1nc(F)nc2c1ncn2[C@@H]1O[C@H](CO)[C@@H](O)[C@@H]1O [FLUDARABINE]
- IC50 [10]: 1900 nM
- IC50 [11]: 14000 nM
- IC50 [12]: 10000 nM
